Bioassay records deposited in PubChem by SRMLSC.
HUVEC prolif 384 = inhibitors of human endothelial cell proliferation; AID 648; hit rate 1.1% among 86,000; viability, % at 10 µM (by protocol); HUVEC proliferation, CellTiter-Glo luminescence, 72 h; hits give low values;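 active = viability at or below 30%; inactive = viability above 30%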;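 also: 100% = median luminescence of DMSO-only cell control wells on each plate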
HCT116 bCat-KO = beta-catenin-lacking colon tumor cell growth suppression. hit rate 1.5% among 140,000. viability, % at 10 µM. AID 818. HCT116 beta-catenin knockout viability, CellTiter-Glo, 60 h; hits give low values;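 active = viability at or under a set limit, the compound median less 4 SD, cut at about 6% in these data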;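 also: 0% = Hyamine 1622 control at 20 µM and 100% = untreated cell control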
Lung fibro prol = blocks proliferation of human lung fibroblasts; LL 47 human lung fibroblast viability, ATP luminescence; hits give low values; hit rate 1.1% among 85,000; viability, % at 10 µM;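 active = viability at or below 50% in the single dose screen; inactive = viability above 50%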;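 also: compound exposure lasted 72 h before the ATP readout; 100% = median luminescence of untreated cell-only wells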
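material = human LL 47 lung fibroblast cells | dosing = compounds added from tenfold dosing solution, 0.1% DMSO final | timing = overnight cell rest, 72 h compound treatment at 37 °C | measured by = CellTiter-Glo luminescence measuring cellular ATP | evaluation = % viability versus median cells-only luminescence | control set = cell-only wells, no compound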
PTEN del growth = suppresses growth of cells with PTEN deletion; HCT116 PTEN-null viability, CellTiter-Glo, 60 h; hits give low values; viability, % at 10 µM; hit rate 1.2% among 140,000;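 active = viability at or below a set limit, 4 SD under the median of all tested compounds, cut at about 3.7% in these data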;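 also: PTEN knockout HCT116 line with beta catenin targeted HCT116 as companion control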
H69AR inhibit = blocks growth of human H69AR lung tumor cells; hit rate 6% among 85,000; H69AR lung tumor viability, ATP luminescence, 72 h; hits give low values; AID 598; viability, % at 10 µM;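 active = viability at or below 40%; inactive = viability above 40%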;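 also: multidrug resistant small cell line overexpressing MRP-1 efflux transporter; 100% = mean luminescence of untreated control wells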
Numbers without * were called inactive; . = no result given. The sample as a whole holds a higher share of hits than the screen did.

SMILES | HUVEC prolif 384 | HCT116 bCat-KO | Lung fibro prol | PTEN del growth | H69AR inhibit
Cc1ccc(S(=O)(=O)N2CCC(C(=O)Nc3nnc(-c4ccco4)s3)CC2)cc1 | 61.2 | 91.6 | 67.0 | 99.7 | 37.8*
NN1C(=O)c2cccc3c(C(=O)O)ccc(c23)C1=O | . | 89.6 | . | 96.5 | .
Cc1ccc(NC(=O)c2cc(NC(=O)c3ccco3)ccc2N2CCOCC2)cc1 | 89.4 | 70.5 | 106.7 | 61.2 | 41.5
NC(=NCCc1ccccc1)NS(=O)(=O)c1ccc2ccccc2c1 | . | 86.3 | . | 82.8 | .
COc1ccccc1/C=C(\NC(=O)c1ccc(OC)c(OC)c1)C(=O)Nc1cccc([N+](=O)[O-])c1 | . | 103.2 | . | 102.2 | .
CCOC(=O)N1CCN(C(=O)C2CCC(CNS(=O)(=O)c3ccc(Cl)cc3)CC2)CC1 (centres undefined) | 96.6 | 104.2 | 97.0 | 104.4 | 82.3
CC1CC(C)CN(S(=O)(=O)c2ccc(C(=O)Nc3nnc(-c4cccs4)o3)cc2)C1 (centres undefined) | 4.2* | 14.1 | 72.0 | 6.8 | 44.8
Cc1cc(N(C(=O)c2ccco2)C(C(=O)NC2CCCCC2)c2ccccc2)ccc1-n1cnnn1 (centres undefined) | 98.5 | 73.0 | 88.3 | 84.3 | 39.4*
COc1ccc(-n2ncc3c(N4CCCCC4)ncnc32)cc1 | 65.9 | 75.5 | 81.9 | 75.5 | 38.9*
Cc1oc(C)c2c(=O)ccc3c(c12)OC(N)=C(C#N)C3c1ccccc1 (centres undefined) | 62.9 | 83.2 | 88.5 | 91.6 | 91.0
COc1ccc(NC(=O)/C(C#N)=C\c2cc(C)n(-c3ccc(Oc4ccc([N+](=O)[O-])cn4)cc3)c2C)cc1 | 68.2 | 53.7 | 62.9 | 43.1 | 33.1*
C=COC(=O)CSc1nc(-c2cccs2)ccc1C#N | 83.0 | 96.1 | 102.2 | 77.0 | 84.8
CCOC(=O)C1=C(C)N(c2ccc(Cl)cc2)C(=O)NC1c1cccc([N+](=O)[O-])c1 (centres undefined) | . | 45.9 | . | 36.3 | .
CCOC(=O)c1sc(/N=C/c2c(C)[nH]n(-c3ccccc3)c2=O)c(C#N)c1C | . | 90.3 | . | 100.4 | .
COC1=C(N)C(=O)c2nc(-c3nc(C(=O)O)c(C)c(-c4ccc(OC)c(OC)c4O)c3N)ccc2C1=O | . | 2.3* | . | 2.0* | .
OCc1ccnc2c(O)cccc12 | . | 3.2* | . | 2.9* | .
Oc1ccccc1-c1nc(NCc2ccco2)c2ccccc2n1 | 46.6 | 37.8 | 74.2 | 34.7 | 36.0*
CCOc1ccc(-c2nc(CSCC(=O)NC3CCCc4ccccc43)c(C)o2)cc1 (centres undefined) | 92.2 | 92.2 | 95.5 | 83.2 | 98.9
COc1ccccc1CNC(=O)C1CCN(Cc2nc(-c3cccc(Cl)c3)oc2C)CC1 | 55.6 | 22.4 | 88.9 | 23.8 | 39.5*
Cc1nnc(NC(=O)c2ccc(S(=O)(=O)N3CCCCCC3)cc2)o1 | 86.2 | 55.9 | 98.1 | 78.0 | 59.4
CCN(Cc1ccccc1)S(=O)(=O)c1ccc(C(=O)Nc2nnc(C3CC3)o2)cc1 | 68.6 | 17.7 | 69.6 | 13.9 | 31.9*
Fc1ccc(NC(=S)N2CCCc3ccccc32)cc1 | . | 86.3 | . | 82.1 | .
CCOC(=O)C1=C(C)NC(SCC(=O)Nc2nc(C)cs2)=C(C#N)C1c1cccs1 (centres undefined) | 46.5 | 41.1 | 98.0 | 19.2 | 37.1*
CN1CCN(c2nc(Nc3cccc(C(F)(F)F)c3)nc(N3CCOCC3)n2)CC1 | 9.8* | 50.2 | . | 55.2 | 52.8
CCCCCC(=O)Nc1cc2[nH]c(=O)cc(COC)c2cc1C | . | 94.1 | . | 86.2 | .
SMILES | HUVEC prolif 384 | HCT116 bCat-KO | Lung fibro prol | PTEN del growth | H69AR inhibit
CC1CCCCC1n1c(=S)[nH]c2ccccc2c1=O (centres undefined) | 81.7 | 81.8 | 82.0 | 86.5 | 17.6*
C=CCOc1ccc(C2CC(C)=NN2c2ccccc2)cc1 (centres undefined) | . | 78.7 | . | 80.7 | .
COc1cccc(C(c2c(NC(=O)c3ccccc3)sc(C)c2C)N2CCN(C)CC2)c1 (centres undefined) | . | 15.2 | . | 17.4 | .
O=C(Nc1ccccc1)c1ccc(NCCN2CCOCC2)c(S(=O)(=O)N2CCOCC2)c1 | 93.0 | 106.5 | 98.3 | 96.9 | 68.1
COC1=CC(=O)CC(C)C12Oc1c(Cl)c(OC)cc(OC)c1C2=O (centres undefined) | 91.5 | 60.1 | 86.6 | 51.6 | 28.7*
Cc1ccc(Cn2ccc(=O)c(OCc3c(Cl)cccc3Cl)c2C)cc1 | 72.5 | 19.1 | 85.5 | 39.8 | 25.0*
Cc1ccc(-c2nn(CC(=O)NCc3ccco3)c(=O)c3ccccc23)cc1 | 81.4 | 5.2* | 62.7 | 6.9 | 21.9*
NC(=O)NC(=O)CSc1nc(-c2ccccc2)c(-c2ccccc2)n1CC1CCCO1 (centres undefined) | 112.0 | 95.9 | 94.8 | 88.4 | 35.9*
O=c1oc2ccccc2c2c1C(c1ccc(Cl)cc1)Nc1ccc3ccccc3c1-2 (centres undefined) | . | 73.1 | . | 75.9 | .
COc1cc(C)nc(NCc2ccccc2)n1 | 99.2 | 97.2 | 91.2 | 99.6 | 91.8
O=C1C(Cl)=C(Nc2ccccc2O)C(=O)N1c1ccccc1 | 90.9 | 83.3 | 103.9 | 77.7 | 39.4*
Cc1ccc(C(=O)Oc2oc(-c3ccco3)nc2C=Nc2ccccc2)cc1 | 68.8 | 92.9 | 90.4 | 91.6 | 38.6*
CCOc1ccc(N(CCC#N)S(=O)(=O)c2ccc(OC)cc2)cc1 | 80.2 | 61.8 | 85.2 | 56.2 | 20.9*
CCOC(=O)N1CCN(C(=O)C(C)N(c2ccc(Oc3ccccc3)cc2)S(C)(=O)=O)CC1 (centres undefined) | 111.2 | 49.1 | . | 44.7 | 33.6*
CC(C)CNC(=S)NC1CCCC1 | . | 85.6 | . | 91.7 | .
CCCN1CNC(=S)N(CC2CCCO2)C1 (centres undefined) | . | 96.2 | . | 91.9 | .
CCOc1ccc(N2CCn3c2nc2c3c(=O)n(CCc3ccccc3)c(=O)n2C)cc1 | 100.5 | . | 107.8 | . | 14.7*
COc1ccc(OC)c2sc(NC(=O)CCS(=O)(=O)c3ccccc3)nc12 | 65.5 | . | 35.8* | . | 2.4*
O=C(Nc1ncc(S(=O)(=O)c2ccc([N+](=O)[O-])cc2)s1)c1cccc2ccccc12 | . | 43.4 | . | 40.2 | .
COc1ccc(N(C(=O)Cc2cccs2)C(C(=O)NC2CCCCC2)c2cccn2C)cc1 (centres undefined) | 78.2 | 90.4 | 86.0 | 83.5 | 78.1
COc1ccc2nc(Nc3nc(CSc4nc5ccccc5[nH]4)cc(=O)[nH]3)nc(C)c2c1 | . | 6.1* | . | 6.5 | .
O=C(Nc1ccc(C(O)(C(F)(F)F)C(F)(F)F)cc1)c1ccc(Cl)c([N+](=O)[O-])c1 | . | 1.6* | . | 1.8* | .
CCOC(=O)N1CCC(NC(=O)CNS(=O)(=O)c2ccc(Br)s2)CC1 | 73.8 | 86.3 | 89.7 | 81.1 | 23.1*
CC(/C=N/NC(=O)c1ccc2nc(C)[nH]c2c1)=C\c1ccccc1 | . | 69.3 | . | 68.3 | .
O=C(NN=C1c2ccccc2-c2ccccc21)c1cccc(Br)c1 | . | 21.8 | . | 4.9 | .
Cc1ccccc1NCc1ccc(O)c2ncccc12 | 84.3 | 12.0 | 93.0 | 11.0 | 71.5
CCN(CC)S(=O)(=O)c1cccc(NC(=O)Nc2cccc(C(F)(F)F)c2)c1 | . | 4.2* | . | 3.2* | .
COc1ccc(/C=C2\CN(Cc3ccccc3)C/C(=C\c3ccc(OC)cc3)C2=O)cc1 | . | 1.7* | . | 1.6* | .
COc1cccc(-c2nc(CS(=O)(=O)CC(=O)Nc3cccc(C)c3C)c(C)o2)c1 | 100.4 | 92.8 | 97.3 | 96.9 | 1.5*
